SIRT5 block: inhibitors of human sirtuin-5 desuccinylase; Q9NXA8; Purified SirT5, succinyl-peptide AMC, trypsin-coupled fluorescence; inhibition, % at 15 µM; 1.1% of 330,000 active; in the data active means inhibition above about 15%; inconclusive means no clear call, values can overlap the other calls
Target sequence (Q9NXA8 whole entry, looked up): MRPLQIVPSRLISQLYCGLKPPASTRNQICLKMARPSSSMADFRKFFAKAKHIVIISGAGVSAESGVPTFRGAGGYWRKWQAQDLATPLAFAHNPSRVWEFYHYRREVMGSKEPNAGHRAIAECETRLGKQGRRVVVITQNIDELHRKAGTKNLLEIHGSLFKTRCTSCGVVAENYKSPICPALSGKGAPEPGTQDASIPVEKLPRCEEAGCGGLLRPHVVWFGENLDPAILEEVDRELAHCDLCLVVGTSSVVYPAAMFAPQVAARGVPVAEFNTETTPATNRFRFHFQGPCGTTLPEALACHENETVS
DENV2 CPE: inhibitors of DENV2 cytopathic effect. CPE inhibition, % at 9.99 µM. DENV2-infected cells, cytopathic effect rescue, plate reader. 1.7% of 350,000 active. AID 651640; in the data active means CPE inhibition above about 20%, passing the limit was not always enough; inconclusive means no clear call, values can overlap the other calls; tested in BHK-21 cells
E-sel inducer: induces E-selectin expression in human endothelial cells | activation, % at 7.58 µM | 0.37% of 260,000 active | HUVEC E-selectin immunofluorescence imaging; normalized: neutral wells 0, TNF-alpha wells 100;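 active means mean E-selectin-positive cell signal at least 10% of the positive control, reached in at least 60% of replicates, without over 20% cell loss; inconclusive means no rule given, readout overlaps actives, possibly toxicity-flagged; inactive means the rest, including those meeting only one limit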
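Read-out basis: % PE-positive cells; Test system: HUVEC primary endothelial cells; Technique: immunofluorescence imaging; Dosing: single-point compound dose.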
A number is an active result; 0 = inactive; ? = inconclusive; - = not tested or not shown; ! = not confirmed by another sample. Shown are actives, neighbours in structure and some others; about 2.9% of the full set was active somewhere.

SMILES	SIRT5 block	DENV2 CPE	E-sel inducer
CSc1ccccc1NC(=O)COC(=O)c1ccccc1Cc1ccccc1	-	-	0
C[C@H]1CCCCO[C@H](CN(C)C(=O)Nc2ccc(F)cc2)[C@@H](C)CN([C@@H](C)CO)C(=O)c2cc(NS(=O)(=O)c3ccccc3)ccc2O1	0	53	0
O=C(Nc1ccccc1)C1=C[C@H](c2csc3ccccc23)C[C@H](OCCCCO)O1	0	20.2!	0
CCNC(=O)C[C@@H]1CC[C@H]2[C@H](COc3ccc(NC(=O)c4cccc(OC)c4)cc3C(=O)N2C)O1	0	0	0
O=S1(=O)CC(N2CCCCC2)CN1Cc1cn(Cc2ccccc2)nn1 (stereo not drawn)	0	0	0
C[C@H](CO)N1C[C@H](C)[C@H](CN(C)C(=O)C2CC2)OCc2cnnn2CCCC1=O	0	112.5!	0
COC(=O)C1=C(C)N(CCCC(=O)O)C(=O)NC1c1ccc([N+](=O)[O-])cc1 (stereo not drawn)	0	0	0
CC(C)C(OC(=O)c1ccco1)C(=O)NCc1ccc2c(c1)OCO2 (stereo not drawn)	0	0	-
Cc1ccc(S(=O)(=O)NCCNc2ccc([N+](=O)[O-])cc2)cc1	0	0	0
O=C(NCC(=O)N1CCC2(CC1)NCCc1[nH]cnc12)c1ccccc1F	0	0	-
Cc1cccc(S(=O)(=O)N2CC[C@@H]3[C@H]2c2cc(-c4ccc(C#N)cc4)ccc2N(C)[C@H]3CO)c1	0	0	0
Cc1cc(F)ccc1NC(=O)C1CSC2(C)CCC(=O)N12 (stereo not drawn)	18	0	-
O=C1CCCCCN1C(=O)c1ccccc1	-	0	0
NC(=O)c1ccc(C(F)(F)F)cn1	32	0	0
C[C@H](CO)N1C[C@H](C)[C@@H](CN(C)C(=O)CCC(F)(F)F)OCCCC[C@H](C)Oc2ccc(NS(=O)(=O)c3cccs3)cc2C1=O	-	0	0
O=C(OC1CCOC1=O)c1cc(Cl)ccc1[N+](=O)[O-] (stereo not drawn)	97.9	0	0
CC(=O)N1[C@H](CO)[C@@H]2c3ccccc3N(S(=O)(=O)c3cccc(C)c3)C[C@@H]21	0	0	0
CCCNC(=O)N1CC2(C1)CN(C(=O)NC1CCCC1)[C@H](CO)c1[nH]c3cc(OC)ccc3c12	0	0	0
C[C@H]1CN([C@@H](C)CO)C(=O)Cc2cc(NC(=O)Nc3ccc(C(F)(F)F)cc3)ccc2O[C@H]1CN(C)Cc1ccc(C(=O)Nc2ccccc2N)cc1	20.4	0	0
C[C@@H]1CN([C@H](C)CO)C(=O)Cc2cc(NC(=O)Nc3ccccc3)ccc2O[C@@H]1CN(C)C	0	0	46
O=C(C[C@@H]1CC[C@@H]2[C@H](COC[C@H](O)CN2C(=O)c2ccc(F)cc2)O1)NCCCN1CCOCC1	0	0	0
Nc1ncnc2nc[nH]c12	43.7!	0	0
COc1ccc(NC(=O)N2CCC3(CC2)CN(C(=O)CN2CCOCC2)[C@@H](CO)c2[nH]c4cc(OC)ccc4c23)cc1	0	25	0
O=C(CCCN1C(=O)/C(=C/c2ccco2)SC1=S)Nc1ccccc1C(=O)O	26.5	0	-
CCOc1cc(C(=O)NC(CC(=O)O)c2ccc(OC3CCCC3)cc2)cc(OCC)c1OCC (stereo not drawn)	24	0	0
SMILES	SIRT5 block	DENV2 CPE	E-sel inducer
C[C@@H]1CN([C@H](C)CO)C(=O)c2cc(-c3cccnc3)cnc2O[C@H]1CN(C)C(=O)C1CC1	0	0	0
C[C@H](CO)N1C[C@H](C)[C@H](CN(C)Cc2ccc(-c3ccccc3)cc2)Oc2ccc(NS(=O)(=O)c3ccc(Cl)cc3)cc2C1=O	0	0	0
O=S(=O)(c1ccc(F)cc1)N1CC[C@@H]2[C@H]1c1cc(C#CC3CCCCC3)ccc1N[C@@H]2CO	0	0	0
Cc1cc(Br)ccc1NC(=O)C1CSC2(C)CCC(=O)N12 (stereo not drawn)	0	0	-
COc1ccc(C2CC(c3cccs3)=NN2c2nc(-c3ccccc3)cs2)cc1OC (stereo not drawn)	0	-	-
C[C@@H]1CN([C@H](C)CO)C(=O)Cc2cc(NS(C)(=O)=O)ccc2O[C@H]1CN(C)S(=O)(=O)c1ccc(F)cc1	0	0	0
COCCNc1nnc(SCC(=O)c2c[nH]c3ccccc23)s1	-	-	0
COc1ccc(-c2cc(C(=O)Nc3cnn(Cc4ccccc4C)c3)no2)cc1OC	0	0	-
CC1Cc2ccccc2N1CC(=O)Nc1ccc(Cl)c(S(=O)(=O)N(C)C)c1 (stereo not drawn)	16	0	0
C[C@H](CO)N1C[C@H](C)[C@@H](CN(C)Cc2ccccc2)Oc2ccc(NS(=O)(=O)c3ccc(Cl)cc3)cc2CC1=O	0	0	0
C[C@H](CO)N1C[C@H](C)[C@@H](CN(C)C)Oc2ccc(NC(=O)CCC(F)(F)F)cc2C1=O	0	0	-
C[C@@H]1CN([C@@H](C)CO)C(=O)Cc2cc(NC(=O)Nc3ccc(C(F)(F)F)cc3)ccc2O[C@H]1CN(C)C(=O)Nc1ccc(C(F)(F)F)cc1	0	53	0
C=CCOc1ccc(C(=O)Nc2ncn[nH]2)cc1	0	0	0
O=C(C[C@H]1C=C[C@@H](NC(=O)c2ccccc2)[C@H](CO)O1)NCc1ccc(Oc2ccccc2)cc1	0	0	0
C/C=C/c1ccc([C@@H]2[C@@H](CO)N(C(C)=O)[C@@H]2CNC(=O)CC2CC2)cc1	0	86	0
CCCNC(=O)N1[C@H](CO)[C@@H](c2ccc(-c3cccc(OC)c3)cc2)[C@@H]1C#N	0	-	0
Cc1cc(NC(=O)COC(=O)c2nccnc2N)n(-c2ccccc2)n1	0	0	-
COc1ccc(CNC(=O)C2Cc3c(-c4cccc(C(C)=O)c4)ccnc3O2)cc1OC (stereo not drawn)	0	0	0
OC(c1ccccc1)(c1ccccc1)C1CCN(CCCOc2cccc(F)c2)CC1	0	56.4	0
COc1ccc(S(=O)(=O)N2CCCCC2)cc1NC(=O)Cc1cccc(C(F)(F)F)c1	0	0	0
O=C1NC(=S)N/C1=C/c1cc([N+](=O)[O-])ccc1N1CCOCC1	0	0	0
CC(=O)N1[C@H](CO)[C@H](c2ccccc2)[C@@H]1CNC(=O)c1ccncc1	0	0	0
Cc1ccc(S(=O)(=O)Nc2ccc3c(c2)C(=O)N([C@H](C)CO)C[C@H](C)[C@@H](CN(C)C(=O)Nc2ccccc2)OCCCC[C@@H](C)O3)cc1	0	0	0
C[C@@H]1CN([C@H](C)CO)S(=O)(=O)c2ccc(-c3cccc(F)c3)cc2O[C@@H]1CN(C)S(=O)(=O)c1ccccc1	16	0	0
